The text below walks through data of ChEMBL document CHEMBL6127097, “Structure-Guided Discovery of cis-Hexahydro-pyrido-oxazinones as Reversible, Drug-like Monoacylglycerol Lipase Inhibitors” (J Med Chem, 2024).

≈ marks a conversion by molar mass, not a printed value. Some results are limits rather than exact numbers.

One data set deals with T1, Monoglyceride lipase (Homo sapiens, UniProt Q99685).
T1 sequence (Q99685 whole entry): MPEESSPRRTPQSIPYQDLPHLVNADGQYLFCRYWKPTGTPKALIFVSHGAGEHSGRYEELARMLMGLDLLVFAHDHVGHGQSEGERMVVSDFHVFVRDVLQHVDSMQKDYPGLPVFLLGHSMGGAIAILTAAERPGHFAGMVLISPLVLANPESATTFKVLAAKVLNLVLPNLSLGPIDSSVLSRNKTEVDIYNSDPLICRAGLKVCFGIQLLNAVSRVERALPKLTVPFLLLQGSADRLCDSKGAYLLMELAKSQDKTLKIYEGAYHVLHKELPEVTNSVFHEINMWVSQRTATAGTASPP
The data set is described as follows: Inhibition of human MAGL using native substrate by Rapidfire MS assay.

Data set [1] is described as follows: Aqueous solubility of compound in phosphate buffer at pH 6.5 by HPLC or MS/MS analysis. It counts as physicochemical. To be noted: phosphate buffer, read-out: solubility. In a few lines: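 Lyophilization solubility assay (LYSA) starting from a 10 mM DMSO stock. DMSO was removed by centrifugal vacuum evaporation, then 0.05 M phosphate buffer pH 6.5 was added and samples sonicated. Filtrates were analysed by MS/MS and/or HPLC against a 4- to 7-point calibration curve.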

The nature of data set [2]: Octanol-water partition coefficient, logD of the compound at pH 7.4 incubated for 1.5 hrs by shake flask based LC-UV/MS analysis. In kind it is physicochemical. To be noted: pH 7.4. In a few lines: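 CAMDIS shake-flask variant. 10 mM DMSO stock is diluted into 25 mM phosphate pH 7.4 over a 1-octanol-impregnated PVDF membrane and shaken 1.5 h at 21 °C, at two octanol/buffer ratios, in triplicate. Remaining aqueous concentration is read by LC/MS; logD comes from the difference with and without octanol.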

Data set [3] is described as follows: Free fraction in human plasma incubated for 5 hrs by equilibrium dialysis based LC-MS/MS analysis. It counts as ADME, cell-free. In outline:
(§1)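 Equilibrium dialysis across a 12–14 kDa cutoff membrane in a Teflon 96-well device. Pooled frozen plasma is adjusted to pH 7.4 and spiked at 1000 nM initial total, against Soerensen buffer pH 7.4. Incubation is 5 h at 37 °C, 5% CO2, with diazepam control in each well. %fu = 100 × buffer/matrix concentration after dialysis; recovery accepted at 80–120%.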
On the technique in general: Equilibrium dialysis compares concentrations on both sides of a semipermeable membrane.

A short description of data set [4]: Plasma protein binding in human assessed as fraction unbound by equilibrium dialysis based LC-MS/MS method. It counts as ADME, cell-free. In a few lines: as §1
The nature of data set [5]: Cmax in C57BL/6 mouse at 5.1 mg/kg, po measured upto 7 hrs by LC-MS/MS analysis. To be noted: in vivo.
Data set [6] can be described thus: AUClast in C57BL/6 mouse at 5.1 mg/kg, po measured upto 7 hrs by LC-MS/MS analysis. To be noted: in vivo.
A short description of data set [7]: Oral bioavailability in C57BL/6 mouse at 5.1 mg/kg measured upto 7 hrs by LC-MS/MS analysis. To be noted: in vivo.
Data set [8] in a line: Ratio of drug concentration in C57BL/6 mouse brain to plasma at 24 mg/kg, ip measured upto 7 hrs by LC-MS/MS analysis.
A short description of data set [9]: Volume of distribution at steady state in C57BL/6 mouse at 1.3 mg/kg, iv measured upto 7 hrs by LC-MS/MS analysis. To be noted: in vivo, read-out: Vdss.
A short description of data set [10]: Cmax in C57BL/6 mouse at 24 mg/kg, ip measured upto 7 hrs by LC-MS/MS analysis. To be noted: in vivo.
A short description of data set [11]: Half-life in C57BL/6 mouse at 1.3 mg/kg, iv measured upto 7 hrs by LC-MS/MS analysis. To be noted: in vivo.
Data set [12] can be described thus: Half-life in C57BL/6 mouse at 24 mg/kg, ip measured upto 7 hrs by LC-MS/MS analysis. To be noted: in vivo.
The nature of data set [13]: Tmax in C57BL/6 mouse at 24 mg/kg, ip measured upto 7 hrs by LC-MS/MS analysis. To be noted: in vivo.
Data set [14] can be described thus: AUClast in C57BL/6 mouse at 24 mg/kg, ip measured upto 7 hrs by LC-MS/MS analysis. To be noted: in vivo.
Data set [15] can be described thus: Unbound brain to plasma partition coefficient of compound in C57BL/6 mouse at 24 mg/kg, ip measured upto 7 hrs by LC-MS/MS analysis. To be noted: read-out: K(p,uu,brain).
The nature of data set [16]: Clearance in C57BL/6 mouse at 1.3 mg/kg, iv measured upto 7 hrs by LC-MS/MS analysis. To be noted: in vivo.
The nature of data set [17]: Tmax in C57BL/6 mouse at 5.1 mg/kg, po measured upto 7 hrs by LC-MS/MS analysis. To be noted: in vivo.
The nature of data set [18]: Ratio of drug concentration in C57BL/6 mouse CSF to plasma at 24 mg/kg, ip measured upto 7 hrs by LC-MS/MS analysis.

Regarding `O=C1COc2ccc(C(=O)N3CCC(C(c4ccc(F)cc4)c4ccc(F)cc4)CC3)cc2N1`, on Monoglyceride lipase (read-out: IC50), the IC50 amounted to 1 nM. Besides, the solubility in data set [1] was less than 0.1 µg/mL. The same compound registered a pH-dependent lipophilicity (logD) at 1.5 h in [2] of 3.8.

Take `O=C1COc2ccc(C(=O)N3CCC(C(c4ccccc4)c4ccccc4)CC3)cc2N1`: the IC50 on Monoglyceride lipase (read-out: IC50) was 1 nM; on Monoglyceride lipase (read-out: pIC50 (converted)), 0.437 nM. For the same compound, the solubility in data set [1] is less than 0.1 µg/mL. Besides, the pH-dependent lipophilicity (logD) at 1.5 h in data set [2] was 3.8.

Take `O=C1C[C@H]2CCN(C(=O)N3CCC(Cc4ccc(C(F)(F)F)cc4)CC3)C[C@H]2N1`: the IC50 at Monoglyceride lipase (read-out: IC50) came to 569 nM. The solubility in [1] was determined as 377 µg/mL (≈ 921 µM). The same compound registered a pH-dependent lipophilicity (logD) at 1.5 h in data set [2] of 3.2.

Take `O=C1COc2ccc(C(=O)N3CCC(c4c[nH]c5ccc(Cl)cc45)CC3)cc2N1`: the IC50 at Monoglyceride lipase (read-out: IC50) was found to be 3 nM. Besides, the solubility in [1] was found to be 2 µg/mL (≈ 4.88 µM). Moreover, the logD at 1.5 h in data set [2] was 3.6.

Consider `O=C1COc2ccc(C(=O)N3CCC(Cc4cccc(C(F)(F)F)c4)CC3)cc2N1`, for which the IC50 on Monoglyceride lipase (read-out: IC50) is 46 nM; on Monoglyceride lipase (read-out: pIC50 (converted)), 44.7 nM. In addition, in data set [1], the solubility is 15 µg/mL (≈ 35.8 µM). This compound displayed a logD at 1.5 h in data set [2] of 3.9.

Take `O=C1COc2ccc(C(=O)N3CCC(Cc4ccc(C(F)(F)F)cc4)CC3)cc2N1`: the results for the IC50 at Monoglyceride lipase (read-out: IC50) and at Monoglyceride lipase (read-out: pIC50 (converted)) were 32 nM and 28.8 nM, respectively. In addition, the solubility in data set [1] is 4.1 µg/mL (≈ 9.8 µM). This compound also had a logD at 1.5 h in data set [2] of 3.8. In data set [3], the fraction unbound at 5 h was found to be 0.005. The fraction unbound in data set [4] came out at 0.005.

Take `O=C1COc2ccc(C(=O)N3CCC(Cc4ccccc4)CC3)cc2N1`: the IC50 on Monoglyceride lipase (read-out: IC50) came out at 75 nM. In data set [1], the solubility amounted to 1.1 µg/mL (≈ 3.14 µM). Besides, in data set [2], the pH-dependent lipophilicity (logD) at 1.5 h was 3.2.

Regarding `O=C1COc2ccc(C(=O)N3CCC(c4c[nH]c5ccccc45)CC3)cc2N1`, the IC50 on Monoglyceride lipase (read-out: IC50) is 37 nM. Moreover, the solubility in [1] was found to be 37 µg/mL (≈ 98.6 µM). In [2], the pH-dependent lipophilicity (logD) at 1.5 h was determined as 2.9.

For `O=C1COc2ccc(C(=O)N3CCC(Cc4ccc(F)cc4)CC3)cc2N1`, the values for the IC50 at Monoglyceride lipase (read-out: IC50) and on Monoglyceride lipase (read-out: pIC50 (converted)) were 62 nM and 57.5 nM, respectively. The solubility in [1] came out at 0.8 µg/mL (≈ 2.17 µM). The logD at 1.5 h in data set [2] amounted to 3.3.

Take `O=C1CO[C@H]2CCN(C(=O)N3CCC(Cc4ccc(C(F)(F)F)cc4)CC3)C[C@H]2N1` (racemic): the IC50 at Monoglyceride lipase (read-out: IC50) amounted to 65 nM. Moreover, the Cmax amounted to 896 ng/mL in data set [5] and 12200 ng/mL in data set [10]. For the same compound, the AUC(0-t) at 7 h in data set [6] is 4560 ng·h/mL; in [14], 62100 ng·h/mL. Besides, the solubility in [1] was 225 µg/mL (≈ 529 µM). Besides, the bioavailability in data set [7] came out at 127%. Further, the Kp at 7 h worked out at 1.7 in data set [8] and 0.016 in data set [18]. In data set [9], the Vd amounted to 3 L/kg. Besides, the half-life in [11] is 1.5 h; in [12], 2.9 h. The time of peak concentration (Tmax) turned out to be 1.5 h in data set [13] and 2.7 h in data set [17]. Further, the Kp uu at 7 h in data set [15] is 0.35. The clearance in data set [16] turned out to be 23 mL/min/kg. This compound returned a pH-dependent lipophilicity (logD) at 1.5 h in data set [2] of 3.2.

With `O=C1CO[C@H]2CCN(C(=O)N3CCC(Cc4ccc(C(F)(F)F)cc4)CC3)C[C@@H]2N1` (racemic), the IC50 on Monoglyceride lipase (read-out: IC50) was 370 nM; on Monoglyceride lipase (read-out: pIC50 (converted)) it was 347 nM. The solubility in [1] came to 78 µg/mL (≈ 183 µM). In data set [2], this compound displayed a logD at 1.5 h of 3.2.

Take `O=C1COc2ccc(C(=O)N3CCC(c4c[nH]c5cc(Cl)ccc45)CC3)cc2N1`: the IC50 on Monoglyceride lipase (read-out: IC50) worked out at 21 nM. In addition, in data set [1], the solubility was 0.3 µg/mL (≈ 0.732 µM). In data set [2], this compound had a logD at 1.5 h of 3.8.

Consider `O=C1COc2ccc(C(=O)N3CCC(Cc4cccc(F)c4)CC3)cc2N1`, for which the IC50 was 51 nM at Monoglyceride lipase (read-out: IC50) and 49 nM at Monoglyceride lipase (read-out: pIC50 (converted)). Besides, the solubility in data set [1] is 36 µg/mL (≈ 97.7 µM). In addition, the logD at 1.5 h in [2] turned out to be 3.6.

As to `O=C(c1ccc2cn[nH]c2c1)N1CCC(Cc2ccc(C(F)(F)F)cc2)CC1`, the IC50 at Monoglyceride lipase (read-out: IC50) was 965 nM; on Monoglyceride lipase (read-out: pIC50 (converted)), 912 nM. In data set [1], the solubility was 2.9 µg/mL (≈ 7.49 µM). The same compound came in with a logD at 1.5 h in data set [2] of 3.8.

For the compound `O=C1CO[C@@H]2CCN(C(=O)N3CCC(Cc4ccc(C(F)(F)F)cc4)CC3)C[C@@H]2N1`, the IC50 on Monoglyceride lipase (read-out: IC50) is 2200 nM. The solubility in data set [1] is 114 µg/mL (≈ 268 µM). In [2], this compound showed a logD at 1.5 h of 3.3.

For `O=C1CSc2ccc(C(=O)N3CCC(Cc4ccc(C(F)(F)F)cc4)CC3)cc2N1`, the IC50 at Monoglyceride lipase (read-out: IC50) is 2500 nM; on Monoglyceride lipase (read-out: pIC50 (converted)), 2400 nM. Further, the solubility in data set [1] amounted to 6.9 µg/mL (≈ 15.9 µM). In data set [2], the logD at 1.5 h came to 3.7.

As usually defined, the solubility is the dissolved amount per volume that the medium holds. What is called logD is the decadic logarithm of the distribution of all forms, ionised or not, between an organic phase and buffer at a given pH. Read a low logD as lower lipophilicity. As usually defined, the fraction unbound is free concentration divided by total concentration. In general, Cmax refers to the maximum level reached in the sampled fluid or tissue. The AUC(0-t) is exposure summed from dosing to a finite time, without extrapolation to infinity. Lower therefore signals low exposure. Usually Kp stands for tissue or fluid exposure divided by exposure in the circulation. The half-life is how long it takes for the measured level to halve. Higher therefore signals slow decline. By Tmax is commonly meant the time from dosing to the highest level. In general, clearance refers to the volume of plasma or blood freed of the substance per unit of time.
